Experimental data taken from paper PMC6347502 (Photochemistry and photobiology, 2018).
Several values for one entry are separate records, joined by “and”; a condition that tells them apart may be missing. Equal entries are not always repeated. Where two headings read alike, the source gives them in different places.

What was measured:
pUC19 plasmid DNA = experiment: DNA photocleavage, plasmid gel mobility shift assay; assay type: biochemical; conditions: pUC19 20 μM NPs, visible light 14 J cm^−2
[1] = Steady-state and time-resolved emission; assay type: physicochemical
In short: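 PF₆⁻ salts, 5–20 µM, in MeCN argon-sparged in a long-stem cuvette, or as 4:1 EtOH:MeOH glass frozen in liquid N₂ (77 K). Quantum yields from corrected steady-state spectra relative to [Ru(bpy)₃](PF₆)₂ (0.095 deaerated MeCN at 298 K; 0.38 at 77 K). Lifetimes measured with nitrogen/dye laser excitation at 457 nm, monitored at emission maximum, stroboscopic detection.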

[2] = Singlet oxygen sensitization quantum yield; assay type: physicochemical
[3] = tested on: HL-60 human promyelocytic leukemia cells; experiment: Cytotoxicity and photocytotoxicity, resazurin cell viability, leukemia cells; assay type: cell-based
In short: (§1)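 HL-60 cells (suspension, RPMI 1640 + 20% FBS) or SK-MEL-28 cells (adherent, EMEM + 10% FBS) were used in log phase at ≥93% viability and equilibrated for 3 h. Chloride salts were diluted in DPBS (1 nM–300 µM; DMSO <0.1%) and incubated 16 h at 37 °C, 5% CO₂. Cells were then kept dark or given 100 J cm⁻² of visible light (400–700 nm, 44 mW cm⁻²) or red LED light (625 nm, 52.5 mW cm⁻²). After 48 h, resazurin was added for 3 h; fluorescence ex 530/em 620 nm. Triplicate. EC50 from sigmoidal dose–response fit; PI = dark/light EC50.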

[4] = tested on: SK-MEL-28 malignant melanoma cells; experiment: Cytotoxicity and photocytotoxicity, resazurin cell viability, melanoma cells; assay type: cell-based, human
In short: as §1

[5] = UV-vis absorption, molar extinction coefficient at 625 nm; assay type: physicochemical
In short: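 PF₆⁻ salts in spectroscopic-grade MeCN. ε was taken from the slope of absorbance versus concentration over five concentrations, measured in duplicate.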

[6] = Nanosecond transient absorption lifetime; assay type: physicochemical; conditions: degassed MeCN
In short: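 Nanosecond laser flash photolysis on MeCN solutions argon-purged for 45 min. Excitation was 355 nm from a Nd:YAG third harmonic (4.1 ns pulse, 1 Hz). Transient difference absorption spectra were recorded and lifetimes taken from signal decays.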

[7] = aerated MeCN; cited from earlier work
[8] = cited from earlier work

Row | Compound | MC:NP ratio for complete photocleavage (conversion of Form I to Form II DNA) (pUC19 plasmid DNA) | τem 77 K ([1]; 77 K, EtOH:MeOH (4:1) glass) | Φ (emission quantum yield) 77 K ([1]; 77 K, EtOH:MeOH (4:1) glass, PF6 salt) | τem 298 K ([1]; 298 K, argon-purged MeCN) | Φ (emission quantum yield) 298 K ([1]; 298 K, argon-purged MeCN, PF6 salt) | ΦΔ (singlet oxygen quantum yield) 298 K ([2]; air-saturated MeCN at 298 K, relative to [Ru(bpy)3](PF6)2) | 1O2 quantum yield (ΦΔ) ([2]; air-saturated MeCN, room temperature) | PI red light, HL60 ([3]; ratio of dark to red-light (625 nm) EC50, HL60) | PI visible light, HL60 ([3]; ratio of dark to visible-light EC50, HL60) | PI red light, SKMEL28 ([4]; ratio of dark to red-light (625 nm) EC50, SKMEL28) | PI (phototherapeutic index) visible light, SKMEL28 ([4]; ratio of dark to visible-light EC50, SKMEL28) | EC50 ([4]; read-out: EC50 dark, SKMEL28, SKMEL28, dark) [µM] | molar absorptivity at 625 nm (ε625 nm) [5] [M⁻¹ cm⁻¹] | τTA, lifetime of nonemissive 3IL state [6] [μs] | ΦΔ of standard [7] | Φem reference value ([8]; 77 K in frozen 4:1 v/v EtOH:MeOH) | Φem reference value ([8]; 298 K in aerated MeCN) | Φem reference value ([8]; 298 K in deaerated MeCN) | emission lifetime [8] [μs]
1 | F[P-](F)(F)(F)(F)F.F[P-](F)(F)(F)(F)F.[Ru+2].c1ccc(-c2ccccn2)nc1.c1ccc(-c2ccccn2)nc1.c1csc(-c2ccc(-c3cc4cccnc4c4ncccc34)s2)c1 [Compound 2, Ru(bpy)2(phen-2T)PF6] | 1 | 6,600 ns | 0.14 | 1,030 ns | 0.0092 | 0.78 | 74–78% and 78% and 74% | 19 | 835 | 2 | 150 | 32 ± 1 | < 100 | 43 |  |  |  |  | 
2 | F[P-](F)(F)(F)(F)F.F[P-](F)(F)(F)(F)F.[Ru+2].c1ccc(-c2ccccn2)nc1.c1ccc(-c2ccccn2)nc1.c1ccc(-c2ccccn2)nc1 [[Ru(bpy)3](PF6)2] |  |  |  |  |  |  |  |  |  |  |  |  |  |  | 0.56 | 0.38 | 0.012 | 0.095 | 0.9
